Experimental data gathered from unrelated publications.
Protocols differ between the studies behind these lines.
M-phase phosphoprotein 8 chromodomain: M-phase phosphoprotein 8, chromodomain (Homo sapiens, UniProt Q99549)
ESR1: Estrogen receptor (ESR1, Homo sapiens, UniProt P03372)
AChE: AChE (Phlebotomus papatasi, UniProt M1F887)

SMILES	target	observed	action	technique	quantity	result
CCN(CCCC[C@H](NC(=O)[C@H](CC(C)C)NC(=O)[C@H](C)NC(=O)[C@H](Cc1c(F)c(F)c(F)c(F)c1F)NC(=O)c1cccnc1)C(=O)N[C@@H](CO)C(N)=O)C(C)C	M-phase phosphoprotein 8 chromodomain	cell-free assay		TR-FRET	IC50	1.6 µM
Clc1ccc(Cl)c(-c2ccccc2Cl)c1	ESR1	reporter gene	agonist	luciferase	EC50	9 µM
CCN(CCCC[C@H](NC(=O)[C@H](CC(C)C)NC(=O)[C@H](C)NC(=O)[C@H](Cc1ccccc1)NC(=O)c1ccc(Br)c(N)c1)C(=O)N[C@@H](CO)C(N)=O)C(C)C	M-phase phosphoprotein 8 chromodomain	cell-free assay		TR-FRET	IC50	0.29 µM
COc1cc2c3cc1Oc1cc(ccc1O)C[C@@H]1c4c(cc(OC)c(O)c4Oc4ccc(cc4)C[C@@H]3N(C)CC2)CC[N+]1(C)C	AChE	enzyme activity	inhibitor		IC50	38.9 µM
CCCC[C@@H](NC(=O)[C@@H](N)Cc1c(C)cc(O)cc1C)C(=O)NCC(=O)N[C@@H](Cc1ccc(F)cc1)C(=O)N(C)CCC[C@@]1(c2ccc(F)cc2)OCc2cc(C#N)ccc21	Alpha-2C adrenergic receptor (ADRA2C, Homo sapiens, UniProt P18825)	ligand displacement		radioligand	Ki	0.28 µM
N[C@@H](Cc1ccc(O)cc1)C(=O)O	Iodotyrosine deiodinase (Haliscomenobacter hydrossis, UniProt F4KU78)	binding		fluorescence	Kd	> 1200 µM
CCN(CCCC[C@H](NC(=O)[C@H](Cc1ccc(OC)c(OC)c1)NC(=O)[C@H](C)NC(=O)[C@H](Cc1ccccc1)NC(=O)c1cccnc1)C(=O)N[C@@H](CO)C(N)=O)C(C)C	M-phase phosphoprotein 8 chromodomain	cell-free assay		TR-FRET	IC50	1.9 µM
O=C1C[C@@H](c2ccc(O)cc2)Oc2cc(O)ccc21	ESR1	reporter gene	agonist	luciferase	EC50	0.681 µM
CCCCCNC(=N)N/N=C/c1c[nH]c2ccc(OC)cc12	5-hydroxytryptamine receptor 1A (HTR1A, Homo sapiens, UniProt P08908)	calcium signal	agonist	fluorescence	EC50	18 µM
CC[n+]1c(-c2ccccc2)c2cc(N)ccc2c2ccc(N)cc21	AChE	enzyme activity	inhibitor		IC50	14.1 µM
Oc1ccc(-c2cccc(Cl)c2)cc1Cl	ESR1	reporter gene	agonist	luciferase	EC50	8.2 µM
CCN(CCCC[C@H](NC(=O)[C@H](CC(C)C)NC(=O)[C@H](C)NC(=O)[C@H](Cc1ccccc1)NC(=O)c1ccncc1)C(=O)N[C@@H](CO)C(N)=O)C(C)C	M-phase phosphoprotein 8 chromodomain	cell-free assay		TR-FRET	IC50	0.99 µM
Clc1ccc(-c2ccccc2Cl)cc1	ESR1	reporter gene	agonist	luciferase	EC50	20 µM
C[C@H]1CCC[C@H](O)CCCCCc2cc(O)cc(O)c2C(=O)O1	ESR1	reporter gene	agonist	luciferase	EC50	0.000134 µM
